Data on six compounds can be found in ChEMBL document CHEMBL4393665 (Eur J Med Chem, 2019).

A short description of series [1]: Half life in human plasma at 1 uM by LC-MS/MS analysis. The class given is ADME, cell-free. In a few lines:
(§1)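 Samples were incubated in phosphate buffer or human plasma and analysed by LC-MS/MS in product ion scan mode. Analyte concentration was monitored over incubation time. The slope of ln(concentration) versus time gave the first-order degradation rate constant k, and t1/2 was calculated from k. Ketoprofen ethyl ester served as a reference to confirm that the plasma batch was enzymatically active.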

For series [2], the target named is T1, ATP-dependent translocase ABCB1 (Homo sapiens, UniProt P08183). Description: Inhibition of P-gp in human K562/DOX cells assessed as drug level causing 50% increase in nuclear pirarubicin concentration incubated for 30 mins by spectroflurometry. The conditions noted are these: read-out: I0.5. It counts as cell-based. In short, it runs like this: (§2)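 Pirarubicin uptake into nuclei was measured in P-gp-overexpressing, doxorubicin-resistant K562/DOX cells. [I]0.5 is the modulator concentration giving a half-maximal increase (α = 0.5) in nuclear pirarubicin concentration. αmax is the maximum increase obtainable in resistant cells. Mean ± SE of three independent experiments.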
T1 sequence (P08183 whole entry): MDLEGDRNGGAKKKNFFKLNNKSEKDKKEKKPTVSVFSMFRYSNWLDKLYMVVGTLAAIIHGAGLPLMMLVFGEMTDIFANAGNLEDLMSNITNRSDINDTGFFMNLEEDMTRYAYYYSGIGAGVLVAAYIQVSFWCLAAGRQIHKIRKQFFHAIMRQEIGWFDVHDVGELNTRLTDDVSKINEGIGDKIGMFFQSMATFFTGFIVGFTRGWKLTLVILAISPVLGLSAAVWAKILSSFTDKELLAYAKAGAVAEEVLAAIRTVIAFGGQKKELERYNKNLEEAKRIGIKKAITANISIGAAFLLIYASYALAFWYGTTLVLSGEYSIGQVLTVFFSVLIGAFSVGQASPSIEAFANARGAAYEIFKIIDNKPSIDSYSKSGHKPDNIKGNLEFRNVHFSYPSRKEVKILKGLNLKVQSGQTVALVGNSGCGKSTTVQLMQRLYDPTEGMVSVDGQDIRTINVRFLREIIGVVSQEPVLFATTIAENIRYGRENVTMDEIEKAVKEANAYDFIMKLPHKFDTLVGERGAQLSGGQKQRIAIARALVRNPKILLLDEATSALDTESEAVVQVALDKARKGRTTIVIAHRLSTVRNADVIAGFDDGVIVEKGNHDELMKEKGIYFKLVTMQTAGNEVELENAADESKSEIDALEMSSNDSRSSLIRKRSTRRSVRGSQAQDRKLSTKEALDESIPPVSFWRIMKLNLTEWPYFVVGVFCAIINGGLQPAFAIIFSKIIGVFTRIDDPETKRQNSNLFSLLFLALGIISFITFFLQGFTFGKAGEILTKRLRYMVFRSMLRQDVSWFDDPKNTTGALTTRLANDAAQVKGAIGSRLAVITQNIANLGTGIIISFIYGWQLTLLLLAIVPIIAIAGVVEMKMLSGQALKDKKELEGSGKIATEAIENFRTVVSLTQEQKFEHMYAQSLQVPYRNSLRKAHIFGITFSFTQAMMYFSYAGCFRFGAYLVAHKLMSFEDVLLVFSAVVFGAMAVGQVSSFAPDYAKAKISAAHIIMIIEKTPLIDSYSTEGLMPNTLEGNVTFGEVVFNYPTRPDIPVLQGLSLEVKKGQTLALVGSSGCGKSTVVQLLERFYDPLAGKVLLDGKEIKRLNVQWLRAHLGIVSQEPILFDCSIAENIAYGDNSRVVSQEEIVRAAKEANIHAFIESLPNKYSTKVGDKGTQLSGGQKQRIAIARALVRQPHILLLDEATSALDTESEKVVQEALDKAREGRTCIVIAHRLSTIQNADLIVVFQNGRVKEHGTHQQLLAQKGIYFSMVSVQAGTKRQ

Series [3] can be described thus: Half life in PBS at 1 uM by LC-MS/MS analysis. The class given is physicochemical. In a few lines:
as §1

For series [4], the target named is T1, ATP-dependent translocase ABCB1. Put plainly: Inhibition of P-gp in human K562/DOX cells assessed as drug level causing maximum increase in nuclear pirarubicin concentration incubated for 30 mins by spectroflurometry relative to control. The class given is cell-based. Conditions: 0.5 h. In a few lines: as §2
The target is the same in series [5]. Put plainly: Inhibition of P-glycoprotein-mediated Rhodamine-123 efflux in human K562/DOX cells assessed as […] at 1 uM […] by flow cytometry relative to control. Further details: scale not given: the % may be the effect or the level left. The conditions noted are these: 0.5 h. The class given is cell-based. In short, it runs like this: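 K562/DOX cells were loaded with 5 µM rhodamine-123 for 30 min. They were then washed and held 10 min in rhodamine-free medium, with or without modulator at 1.0 µM. Verapamil at 3.0 µM was the reference. Flow cytometry median fluorescence after efflux was divided by that after uptake and expressed as a percentage. Mean ± SE of three independent experiments.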
In general terms: Flow cytometry measures light scatter and fluorescence of single cells or particles in a stream.

Series [6] has the same target. Description: Inhibition of P-glycoprotein (unknown origin) in MDCK-MDR1 assessed as inhibtion of calcein-AM transport incubated for 30 mins by fluorescence assay. It counts as cell-based.
Series [7] has the same target. Description: Inhibition of P-glycoprotein-mediated Rhodamine-123 efflux in human K562 cells assessed as Rhodamine-123 accumulation at 1 uM preincubated for 15 mins followed by Rhodamine-123 addition measured after 30 mins by flow cytometry. It counts as cell-based. Conditions: k562, 0.5 h.
The target of series [8] is T2, Broad substrate specificity ATP-binding cassette transporter ABCG2 (Homo sapiens, UniProt Q9UNQ0).
T2 sequence (Q9UNQ0 whole entry): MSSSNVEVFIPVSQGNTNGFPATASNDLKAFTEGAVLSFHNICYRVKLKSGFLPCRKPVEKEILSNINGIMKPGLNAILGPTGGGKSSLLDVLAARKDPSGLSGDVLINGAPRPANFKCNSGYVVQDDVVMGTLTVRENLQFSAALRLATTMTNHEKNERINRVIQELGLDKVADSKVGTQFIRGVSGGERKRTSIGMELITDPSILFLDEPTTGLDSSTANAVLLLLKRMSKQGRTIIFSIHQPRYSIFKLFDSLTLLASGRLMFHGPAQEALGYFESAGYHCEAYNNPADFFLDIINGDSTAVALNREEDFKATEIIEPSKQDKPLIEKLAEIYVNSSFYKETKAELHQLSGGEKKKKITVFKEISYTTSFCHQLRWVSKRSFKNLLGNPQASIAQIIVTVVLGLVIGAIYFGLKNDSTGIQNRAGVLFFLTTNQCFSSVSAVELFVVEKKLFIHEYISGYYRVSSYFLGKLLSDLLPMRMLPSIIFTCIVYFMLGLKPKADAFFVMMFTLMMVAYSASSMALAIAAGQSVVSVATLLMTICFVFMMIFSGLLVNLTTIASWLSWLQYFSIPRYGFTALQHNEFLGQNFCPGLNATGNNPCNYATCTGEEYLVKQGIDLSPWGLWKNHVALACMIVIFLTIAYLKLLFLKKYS
Description: Inhibition of BCRP (unknown origin) in MDCK-BCRP assessed as inhibtion of hoechst 33342 transport incubated for 30 mins by fluorescence assay.

Series [9] has as its target T1, ATP-dependent translocase ABCB1. Put plainly: Inhibition of P-glycoprotein (unknown origin) in MDCK-MDR1 assessed as reduction of ATP consumption pre-incubated for 2 hrs followed by substrate addition shaken for 5 mins by luminescence assay. It counts as cell-based. The conditions noted are these: mdck-mdr1, 5 min.
Series [10] in a line: Drug degradation in human plasma at 1 uM measured upto 120 mins by LC-MS/MS analysis. The conditions noted are these: 2 h. The class given is ADME, cell-free. In a few lines:
as §1

By half-life is commonly meant the time needed for the level to fall by half in the phase considered. Usually EC50 stands for the concentration that produces a half-maximal response. For the compound `COc1cc(/C=C/C(=O)OCCCCCCCN(C)CCCOC(=O)c2cc(OC)c(OC)c(OC)c2)cc(OC)c1OC`, the half-life at 1 µM in series [1] and in series [3] was greater than 4 h each time. Also, the IC50 in series [2] is 60 nM. The Alpha max in series [4] stood at 0.99. Also, the Activity in series [5] stood at 58.4%. In addition, the EC50 was 210 nM in series [6] and 8100 nM in [8]. Besides, the “inhibition (INH)” value in series [7] and in series [9] was “Not Active” throughout.
Regarding `COc1cc(/C=C/C(=O)OCCCCCCN(C)CCCCOC(=O)c2c3ccccc3cc3ccccc23)cc(OC)c1OC`, the half-life at 1 µM in series [1] and in [3] was greater than 4 h in each case. Also, the IC50 in [2] stood at 20 nM. The Alpha max in series [4] is 0.94. Also, in [5], the Activity is 92.8%. Moreover, the results for the EC50 in series [6] and in [8] were 520 nM and 3800 nM, respectively. Besides, the “inhibition (INH)” value in series [7] and in series [9] was “Not Active” throughout.
For `COc1cc(/C=C/C(=O)OCCCN(C)CCCCCCCOC(=O)c2c3ccccc3cc3ccccc23)cc(OC)c1OC`, the half-life at 1 µM in series [1] and in series [3] was greater than 4 h each time. Also, in series [2], the IC50 stood at 40 nM. Also, the Alpha max in series [4] worked out at 0.88. Also, the Activity in series [5] was 84.7%. The EC50 is 260 nM in series [6] and 3000 nM in series [8]. For the same compound, the “inhibition (INH)” value in [7] and in series [9] was “Not Active” throughout.
For the compound `COc1cc(/C=C/C(=O)OCCCCN(C)CCCCCCOC(=O)c2c3ccccc3cc3ccccc23)cc(OC)c1OC`, the half-life at 1 µM in series [1] and in series [3] was greater than 4 h each time. Further, in series [2], the IC50 amounted to 10 nM. In series [4], the Alpha max worked out at 0.95. Further, in series [5], the Activity is 64.6%. For the same compound, the results for the concentration giving a half-maximal response (EC50) in [6] and in series [8] were 850 nM and 3300 nM, respectively. Also, the “inhibition (INH)” value in series [7] was “Not Active”; in series [9], “Active”.
Consider `COc1cc(/C=C/C(=O)OCCCN(C)CCCCCCOC(=O)c2cc(OC)c(OC)c(OC)c2)cc(OC)c1OC`, for which the values for the half-life at 1 µM in series [1] and in [3] were 0.65 h and greater than 4 h, respectively. Besides, the IC50 in series [2] was found to be 390 nM. The Stability result in [10] is on record as “Unstable”. The Alpha max in [4] amounted to 0.99.
The matching figures for `COc1cc(/C=C/C(=O)OCCCN(C)CCCCCCCOC(=O)c2cc(OC)c(OC)c(OC)c2)cc(OC)c1OC`: 0.75 h, greater than 4 h, 80 nM, “Unstable” and 0.97.
